Bioassay records deposited in PubChem by several laboratories.
In the library only some 1.1% were active in any assay of this set; here they are far more common.
procasp3 activ: activators of human procaspase-3; 0.11% of 330,000 active; activation, % at 8.5 µM; P42574; AID 463141; recombinant procaspase-3 D3A, Ac-DEVD-pNA absorbance 405 nm;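 active = activation above the mean of all tested compounds plus 3 SD, cut at about 21% in these data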;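 also: 0% = DMSO alone and 100% = DMSO wells spiked with extra 5 µM PC-3 D3A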
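Compound: 8.5 µM single point, 0.8% DMSO / Material: Autoprocessing-dead procaspase-3 D3A mutant enzyme / Timing: 1 h preincubation plus 2 h reaction at 25 °C / Medium: Zinc-free HEPES/NaCl buffer with 0.01% Triton X-100 at pH 7.4 / Technique: 405 nm absorbance of p-nitroaniline, reads at 0 and 120 min / Repeats: one well per compound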
aDG glyco act: increases alpha dystroglycan glycosylation; Pro5-aDG cells, alpha-DG glycosylation AlphaScreen (IIH6); 0% Pro5, 100% B10-LARGE cell signal; 0.22% of 360,000 active; activation, % at 10 µM;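 active = activation of at least 8% versus controls, or a plate z-score of at least 8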;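 also: Pro5 are CHO cells carrying HIG-tagged alpha-DG that lacks glycosylation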
GRK2 inh: blocks RNA aptamer binding to human GRK2; AID 488847; bead flow cytometry, FAM-aptamer displacement from GRK2; 0.59% of 330,000 active; inhibition of aptamer binding, % at 10 µM; P25098;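 active = inhibition of aptamer binding above 40%, roughly 3 SD of noise, on plates passing a quality check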;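 also: median bead fluorescence of bound FAM aptamer so fluorescent compounds give negative values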
Target sequence (P25098 whole entry, looked up): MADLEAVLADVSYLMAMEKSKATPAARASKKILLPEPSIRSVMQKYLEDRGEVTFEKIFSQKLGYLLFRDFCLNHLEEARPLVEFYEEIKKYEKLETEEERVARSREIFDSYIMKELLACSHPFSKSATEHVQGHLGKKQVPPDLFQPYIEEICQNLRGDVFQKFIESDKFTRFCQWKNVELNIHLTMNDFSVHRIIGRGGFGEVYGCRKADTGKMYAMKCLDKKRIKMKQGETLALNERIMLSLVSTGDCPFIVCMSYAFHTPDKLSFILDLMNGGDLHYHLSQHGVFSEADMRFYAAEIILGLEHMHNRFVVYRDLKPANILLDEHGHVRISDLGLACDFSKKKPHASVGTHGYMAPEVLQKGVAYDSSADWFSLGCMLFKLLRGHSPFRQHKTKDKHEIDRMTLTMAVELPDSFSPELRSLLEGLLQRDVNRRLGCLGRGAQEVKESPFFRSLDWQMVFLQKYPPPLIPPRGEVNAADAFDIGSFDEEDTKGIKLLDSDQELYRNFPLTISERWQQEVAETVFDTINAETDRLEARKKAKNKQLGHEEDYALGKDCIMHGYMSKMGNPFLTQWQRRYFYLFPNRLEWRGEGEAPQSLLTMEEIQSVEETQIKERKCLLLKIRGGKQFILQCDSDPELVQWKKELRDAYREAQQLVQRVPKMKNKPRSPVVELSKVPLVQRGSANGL
CaV13 ICDI inh: Disruptors of the CACNA1D IQ motif to Ca2+-dependent inactivation inhibitor domain association, primary screening, Förster resonance energy transfer in intact living …; HEK cells, CFP/YFP FRET ICDI-IQ, plate reader, 10 min; percent FRET-ratio fall versus neutral wells; inhibition, % at 12.3 µM; 0.098% of 340,000 active;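 active = mean replicate inhibition of at least 30% and at least 1% of replicates passing that level; inconclusive = only one of the two criteria is met; inactive = neither criterion is met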;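 also: 0% = median of the neutral control wells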
T cell HTS: modulates CD8 T cell binding to vesicles; 2C CD8+ T cell-vesicle binding, flow cytometry; stronger effect = lower value; response (vesicle binding), % at 7 µM; 0.068% of 330,000 active; AID 2052;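 active = response, share of CD8 T cells binding vesicles, and their 90th percentile fluorescence all below set limits, cut at about 80% in these data, passing the limit was not always enough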;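 also: values below 100% mean blocked vesicle binding to the CD8+ T cells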
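material = purified 2C TCR transgenic mouse naive CD8+ T cells | controls = Unloaded micro-vesicles (low), QL9 vesicles with 0.7% DMSO (high) | detection = cytometric PE anti-B7-1 and Alexa647 anti-CD8 signals after 1% paraformaldehyde fixation | incubation = binding step 1.5 h, 37 °C, antibody labelling 20 min, ice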
procasp7 counter: activates human procaspase-7, counter-screen for procaspase-3 activators | P55210 | activation, % at 8.5 µM | recombinant procaspase-7, Ac-DEVD-pNA absorbance 405 nm; D23A/D198A/D206A triple mutant, cannot self-cleave; scale: DMSO 0, 5 µM enzyme 100 | AID 463210 | 0.093% of 330,000 active;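 active = percent activation above the screen-wide mean plus 3 SD, cut at about 25% in these data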
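Material: Procaspase-7 triple mutant (PC-7 D3A) | Quantity: 2 µM procaspase-7 mutant as dispensed | Reagent: DEVD-pNA substrate | Times: 1 h preincubation, 2 h reaction | Technique: 405 nm absorbance of p-nitroaniline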
GRK2 CP1: human GRK2 inhibition confirmation, cherry pick 1 | shares compounds with GRK2 inh | bead-bound GRK2, FAM-aptamer displacement, flow cytometry | aptamer displacement, % at 10 µM | 4% of 2,000 active | AID 504451;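 active = aptamer displacement above 40%, near three times the noise of non-fluorescent compounds, on plates passing quality checks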;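 also: negative values mostly reflect intrinsic compound fluorescence rather than true enhancement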
FAM quench CP1: quenches fluorescent RNA aptamer, GRK2 hit artifact. fluorescence response (% of DMSO), % at 10 µM. Carboxyfluorescein RNA aptamer on beads, flow cytometry quenching; stronger effect = lower value. 2,000 tested, under 10 active. shares compounds with GRK2 inh;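 active = compounds that quench the bead-bound fluorescent RNA probe, cutting fluorescence to under half of the solvent control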;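 also: counterscreen run without GRK2 so only probe quenching by compound is measured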
GRK2 confirm 2: confirmation of human GRK2 inhibitors binding RNA aptamer site | bead-bound GRK2, FAM-aptamer displacement, flow cytometry | 360 tested, under 10 active | inhibition of aptamer binding, % at 10 µM | shares compounds with GRK2 inh;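 active = inhibition of aptamer binding above 40%, about triple the noise seen with nonglowing compounds, on plates passing quality control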;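 also: negative values mostly come from compounds that fluoresce themselves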
FAM quench SP: aptamer fluorescence quenching in GRK2 counter-screen | 360 tested, under 10 active | carboxyfluorescein RNA aptamer beads, flow cytometry quenching; stronger effect = lower value | shares compounds with GRK2 inh | fluorescence response vs DMSO, % at 10 µM | AID 588494;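 active = response vs DMSO under 50%, meaning signal dropped by over half, treated as fluorescence quencher; inconclusive = no clear call, values can overlap the other calls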;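 also: labelled aptamer on streptavidin beads without GRK2 as a quench counter-screen; 100% = bead fluorescence of DMSO wells and lower means quenching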
* hit, by the source's call; i = inactive; ? = inconclusive; . = no result given; + = active, no number.

SMILES | procasp3 activ | aDG glyco act | GRK2 inh | CaV13 ICDI inh | T cell HTS | procasp7 counter | GRK2 CP1 | FAM quench CP1 | others
COc1ccc(C(=O)N/C(=C\c2ccccc2)C(=O)Nc2cccc(C(=O)O)c2)cc1 | 3 | 0 | 90* | 0 | 256 | 14 | 1 | 105
CC(C)c1[nH]nc2c1C(c1ccccc1)NC2=O (stereo not drawn) | . | . | . | -3 | . | . | . | .
COc1ccc(C(C(=O)NC2CCCCC2)N(C(=O)c2sc(C)nc2C)c2ccc(C(C)=O)cc2)cc1 (stereo not drawn) | 2 | 0 | 3 | -8 | 650 | 1 | . | .
COc1cc2c(cc1OC)[C@@H](NC(=O)c1ccncc1)[C@H](C)[C@H]2c1ccccc1 | . | . | . | -3 | . | . | . | .
COc1ccccc1Oc1cc(-n2nc(C)cc2C)ncn1 | 4 | 0 | 82* | -6 | 485 | 3 | . | . | GRK2 confirm 2=8;FAM quench SP=100
COc1cc(OC)c(C2=NOC(C(=O)N3CCc4ccccc4C3)C2)cc1Cl (stereo not drawn) | 8 | 0 | 0 | -7 | 299 | 1 | . | .
O=C(C1CCCCC1)N1CCN(C(=O)C2CCCCC2)CC1 | 1 | 0 | 0 | -9 | 84 | -2 | . | .
Cc1ccc2nc(-c3cccs3)oc(=O)c2c1 | -4 | 0 | 2 | -5 | 258 | 3 | . | .
CCOC(=O)C1(CCCc2ccccc2)CCN(CCCn2cccn2)CC1 | 7 | 0 | 93* | -3 | 167 | 9 | -3 | 106
COc1cccc(CNS(=O)(=O)c2cc(Br)ccc2Br)c1OC | . | . | . | -5 | . | . | . | .
O=c1[nH]c2ccccc2nc1/C=C/c1ccccc1 | -2 | 0 | 52* | + | 209 | -2 | 2 | 100
CC(=O)c1cccc(NC(=O)c2cc(-c3ccc(C)cc3)on2)c1 | -5 | 0 | 2 | -5 | 439 | 3 | -2 | 97
Cc1ccc(Oc2nc3ccccn3c(=O)c2/C=C(\C#N)C(=O)NC2CCS(=O)(=O)C2)cc1 (stereo not drawn) | -3 | 0 | 75* | 16 | 245 | 2 | 1 | 92
COc1ccc(C(=O)Nc2c(O)ccc3ccccc23)cc1OC | 2 | 0 | 1 | -3 | 422 | -8 | . | .
CC1(c2ccc3ccccc3c2)NC(=O)N(CC(=O)N2CCN(c3ccccc3O)CC2)C1=O (stereo not drawn) | 11 | 0 | 3 | -2 | 158 | 0 | 4 | 105
COC(=O)Cc1nnn2c1[C@H](C)[C@H](c1ccccc1Br)OC[C@@H]2c1ccccc1 | . | . | . | -4 | . | . | . | .
COc1ccccc1NC(=S)N1C2CCC1CC(NC(=O)NC13CC4CC(CC(C4)C1)C3)C2 (stereo not drawn) | 7 | 0 | 46* | -6 | 400 | -13 | 1 | 92
CCCCN(C)C(=O)CNC(=O)c1nn(-c2ccc(OC)cc2OC)c(=O)c2ccccc12 | -3 | 0 | 0 | -3 | 222 | 7 | -3 | 101
O=C(c1ccc(Cl)c(S(=O)(=O)NCc2ccccc2)c1)N1CCN(c2ccccn2)CC1 | -4 | 0 | 2 | -8 | 330 | 5 | -2 | 103
Cc1ccc(NC(=O)CCS(=O)(=O)c2ccc3c(c2)NC(=O)C(C)S3)cc1Cl (stereo not drawn) | 7 | 0 | 2 | -2 | 142 | 2 | . | . | GRK2 confirm 2=-2;FAM quench SP=99
C[C@H](CO)N1C[C@H](C)[C@@H](CN(C)C(=O)Nc2ccccc2)Oc2ccc(NS(=O)(=O)c3ccccc3)cc2C1=O | -4 | 0 | 0 | -4 | 582 | 7 | . | .
Cc1cc(C)n2c(Nc3c(C)cccc3C)c(CC(C)C)nc2n1 | . | 0 | . | -5 | . | . | . | .
O=S(=O)(NCc1c(Cl)cccc1Oc1ccccc1)c1ccc(F)cc1 | -4 | 0 | 0 | -4 | 453 | 0 | . | .
Cc1cc(N2CCN(C(=O)OC(C)(C)C)C[C@H]2C)ccc1N1CCN(Cc2ccccc2)[C@@H](C)C1 | . | . | . | -7 | . | . | . | .
Cc1cc(C)cc(NC(=O)CSc2nc3nc(C)cc(C)n3n2)c1 | -2 | 0 | 41* | -7 | 454 | -1 | -2 | 106
SMILES | procasp3 activ | aDG glyco act | GRK2 inh | CaV13 ICDI inh | T cell HTS | procasp7 counter | GRK2 CP1 | FAM quench CP1 | others
COc1ccc(CNC(=O)/C(C#N)=C2\N=C(NC(=O)c3cccs3)c3ccccc32)cc1 | -2 | 0 | 5 | -6 | 296 | 7 | . | .
CCCOc1ccc(N2CC(C(=O)Nc3ccccc3C(=O)NC)CC2=O)cc1 (stereo not drawn) | 9 | 0 | 47* | -2 | 915 | 10 | 0 | 98
O=C(NCC(=O)N1CCN(Cc2ccccc2)CC1)c1cc(Cl)cc([N+](=O)[O-])c1 | 7 | 0 | 0 | -3 | 242 | -6 | . | .
CC(=O)NS(=O)(=O)c1cccnc1Nc1ccc(Cl)c(Cl)c1 | 1 | 0 | 83* | . | 220 | -1 | -2 | 105
CC(C)CCNC(=O)[C@@H](Cc1ccccc1)NC(=O)[C@H]1O[C@@H](n2ccc(=O)[nH]c2=O)[C@H](O)[C@@H]1O | . | . | . | -3 | . | . | . | .
COc1cc(C2C(=O)N(C3CCCC3)CC(=O)N2Cc2ccco2)ccc1OC(C)C (stereo not drawn) | 7 | 0 | 58* | -5 | 610 | -4 | -1 | 99
Cc1sc2c(c1C)C(=O)/C(=C\Nc1ccccn1)S(=O)(=O)N2C | 7 | 0 | 57* | -5 | 226 | 5 | -3 | 94
O=C(CCc1ccccc1)NC(NC(=S)Nc1ccc(Br)cc1)C(Cl)(Cl)Cl (stereo not drawn) | 6 | 2 | 0 | -8 | 371 | 4 | . | .
COc1ccc(CN(C)C(C)C(=O)Nc2ccc(S(=O)(=O)N3CCOCC3)cc2)c(OC)c1 (stereo not drawn) | -2 | 2 | 3 | -1 | 293 | 3 | . | .
Cn1c(=O)n(CCc2ccccc2)c2ccccc21 | -5 | 0 | 51* | -5 | 240 | -6 | -1 | 100
COc1cccc(C(=O)NCc2ccc3c(c2)cc(C)n3C)c1 | 8 | -1 | 84* | 2 | 330 | 6 | 0 | 96
